Source: paper PMC3264876 (Pharmaceutical Research, 2011)

Assay: Nonsink release testing in MFDS
Assay type: physicochemical
Outline: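 Nanoparticle or bulk crystalline suspensions (nanoparticles at about 6 mg/mL solids, various drug loadings) diluted to 40 μgA/mL in MFDS. MFDS: 7.3 mM NaTC, 1.4 mM POPC, phosphate/NaCl, pH 6.5, 290 mOsm. Stirred at 60 rpm. Duplicate aliquots per time point spun through 100-kDa MWCO filters, 12,000 rpm, 5 min. Free drug is dissolved plus micellar; split estimated from micelle partition coefficient and micelle volume fraction.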

Cc1ccc(-c2cc(C(F)(F)F)nn2-c2ccc(S(N)(=O)=O)cc2)cc1 [celecoxib]
equilibrium partition coefficient into bile-salt micelles (MFDS): approximately 1,000 | maximum concentration in MFDS (dissolved plus in bile-salt micelles) (MFDS pH 6.5, dose 40 μgA/mL): 16 µg/mL | time to reach maximum concentration in MFDS (MFDS, 40 μgA/mL): at least 1 h | concentration of celecoxib in bile-salt micelles (MFDS, equilibrium): about 13.5 μg/mL | dissolved celecoxib concentration at equilibrium (MFDS, from micelle partition coefficient and 0.5% micelle volume): approximately 2.5 μg/mL
